Consider three molecules from ChEMBL document CHEMBL4118021, “Studies of TAK1-centered polypharmacology with novel covalent TAK1 inhibitors” (Bioorg Med Chem, 2017).

Common to all, as to type: cell-based
Experiment [1] has as its target Serine/threonine-protein kinase PRP4 homolog (Homo sapiens) (UniProt Q13523). Put plainly: Inhibition of PRP4 in human SKCO1 cells at 1 uM after 4 hrs using biotin labeled CNILHADIKPDNILVNESK probe by mass-spectrometric analysis relative to control. In short, it runs like this: (§1)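 Live SK-CO-1 cells exposed to compound at 1 μM or DMSO for 4 h (KiNativ). Lysates then labeled with lysine-reactive ATP/ADP-biotin probe, and probe-labeled kinase peptides quantified by mass spectrometry. Percent inhibition of probe-dependent recovery calculated relative to DMSO-treated cells.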

Experiment [2] addresses Cyclin-dependent kinase 16 (Homo sapiens) (UniProt Q00536). Put plainly: Inhibition of PCTAIRE1 in human SKCO1 cells at 1 uM after 4 hrs using biotin labeled DLKPQNLLINER probe by mass-spectrometric analysis relative to control. The gist of the method: as §1
The target of experiment [3] is Glycogen synthase kinase-3 beta (Homo sapiens) (UniProt P49841). Put plainly: Inhibition of GSK3B in human SKCO1 cells at 1 uM after 4 hrs using biotin labeled DIKPQNLLLDPDTAVLK probe by mass-spectrometric analysis relative to control.
The target of experiment [4] is Serine/threonine-protein kinase Chk2 (Homo sapiens) (UniProt O96017). The experiment can be described thus: Inhibition of CHK2 in human SKCO1 cells at 1 uM after 4 hrs using biotin labeled DLKPENVLLSSQEEDCLIK probe by mass-spectrometric analysis relative to control.
Serine/threonine-protein kinase Chk2 (Homo sapiens), sequence (O96017 whole entry): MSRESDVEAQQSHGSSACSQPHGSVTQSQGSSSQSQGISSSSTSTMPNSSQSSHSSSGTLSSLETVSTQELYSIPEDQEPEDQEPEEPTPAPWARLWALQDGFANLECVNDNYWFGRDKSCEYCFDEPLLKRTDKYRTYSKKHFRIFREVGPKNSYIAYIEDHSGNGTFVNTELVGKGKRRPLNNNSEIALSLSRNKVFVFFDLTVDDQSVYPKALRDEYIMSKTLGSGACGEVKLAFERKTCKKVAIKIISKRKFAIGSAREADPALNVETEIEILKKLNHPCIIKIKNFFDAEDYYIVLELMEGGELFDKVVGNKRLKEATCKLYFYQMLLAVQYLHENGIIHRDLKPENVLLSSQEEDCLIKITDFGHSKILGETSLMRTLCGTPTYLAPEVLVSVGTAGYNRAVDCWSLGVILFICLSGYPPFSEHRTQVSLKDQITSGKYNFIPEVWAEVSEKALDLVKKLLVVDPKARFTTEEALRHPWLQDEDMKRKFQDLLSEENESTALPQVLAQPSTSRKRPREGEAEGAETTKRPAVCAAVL
The target of experiment [5] is MAP/microtubule affinity-regulating kinase 3 (Homo sapiens) (UniProt P27448). Put plainly: Inhibition of MARK3 in human SKCO1 cells at 1 uM after 4 hrs using biotin labeled DLKAENLLLDADMNIK probe by mass-spectrometric analysis relative to control.
Experiment [6] concerns the target Serine/threonine-protein kinase 32C (Homo sapiens) (UniProt Q86UX6). Put plainly: Inhibition of YANK3 in human SKCO1 cells at 1 uM after 4 hrs using biotin labeled DVKPDNILLDER probe by mass-spectrometric analysis relative to control. In short, it runs like this: as §1
The target in experiment [7] is Tyrosine-protein kinase CSK (Homo sapiens) (UniProt P41240). The experiment can be described thus: Inhibition of CSK in human SKCO1 cells at 1 uM after 4 hrs using biotin labeled VSDFGLTKEASSTQDTGKLPVK probe by mass-spectrometric analysis relative to control.
Experiment [8] deals with DNA-dependent protein kinase catalytic subunit (Homo sapiens) (UniProt P78527). The experiment can be described thus: Inhibition of DNAPK in human SKCO1 cells at 1 uM after 4 hrs using biotin labeled EHPFLVKGGEDLR probe by mass-spectrometric analysis relative to control.
DNA-dependent protein kinase catalytic subunit (Homo sapiens), sequence (P78527 whole entry): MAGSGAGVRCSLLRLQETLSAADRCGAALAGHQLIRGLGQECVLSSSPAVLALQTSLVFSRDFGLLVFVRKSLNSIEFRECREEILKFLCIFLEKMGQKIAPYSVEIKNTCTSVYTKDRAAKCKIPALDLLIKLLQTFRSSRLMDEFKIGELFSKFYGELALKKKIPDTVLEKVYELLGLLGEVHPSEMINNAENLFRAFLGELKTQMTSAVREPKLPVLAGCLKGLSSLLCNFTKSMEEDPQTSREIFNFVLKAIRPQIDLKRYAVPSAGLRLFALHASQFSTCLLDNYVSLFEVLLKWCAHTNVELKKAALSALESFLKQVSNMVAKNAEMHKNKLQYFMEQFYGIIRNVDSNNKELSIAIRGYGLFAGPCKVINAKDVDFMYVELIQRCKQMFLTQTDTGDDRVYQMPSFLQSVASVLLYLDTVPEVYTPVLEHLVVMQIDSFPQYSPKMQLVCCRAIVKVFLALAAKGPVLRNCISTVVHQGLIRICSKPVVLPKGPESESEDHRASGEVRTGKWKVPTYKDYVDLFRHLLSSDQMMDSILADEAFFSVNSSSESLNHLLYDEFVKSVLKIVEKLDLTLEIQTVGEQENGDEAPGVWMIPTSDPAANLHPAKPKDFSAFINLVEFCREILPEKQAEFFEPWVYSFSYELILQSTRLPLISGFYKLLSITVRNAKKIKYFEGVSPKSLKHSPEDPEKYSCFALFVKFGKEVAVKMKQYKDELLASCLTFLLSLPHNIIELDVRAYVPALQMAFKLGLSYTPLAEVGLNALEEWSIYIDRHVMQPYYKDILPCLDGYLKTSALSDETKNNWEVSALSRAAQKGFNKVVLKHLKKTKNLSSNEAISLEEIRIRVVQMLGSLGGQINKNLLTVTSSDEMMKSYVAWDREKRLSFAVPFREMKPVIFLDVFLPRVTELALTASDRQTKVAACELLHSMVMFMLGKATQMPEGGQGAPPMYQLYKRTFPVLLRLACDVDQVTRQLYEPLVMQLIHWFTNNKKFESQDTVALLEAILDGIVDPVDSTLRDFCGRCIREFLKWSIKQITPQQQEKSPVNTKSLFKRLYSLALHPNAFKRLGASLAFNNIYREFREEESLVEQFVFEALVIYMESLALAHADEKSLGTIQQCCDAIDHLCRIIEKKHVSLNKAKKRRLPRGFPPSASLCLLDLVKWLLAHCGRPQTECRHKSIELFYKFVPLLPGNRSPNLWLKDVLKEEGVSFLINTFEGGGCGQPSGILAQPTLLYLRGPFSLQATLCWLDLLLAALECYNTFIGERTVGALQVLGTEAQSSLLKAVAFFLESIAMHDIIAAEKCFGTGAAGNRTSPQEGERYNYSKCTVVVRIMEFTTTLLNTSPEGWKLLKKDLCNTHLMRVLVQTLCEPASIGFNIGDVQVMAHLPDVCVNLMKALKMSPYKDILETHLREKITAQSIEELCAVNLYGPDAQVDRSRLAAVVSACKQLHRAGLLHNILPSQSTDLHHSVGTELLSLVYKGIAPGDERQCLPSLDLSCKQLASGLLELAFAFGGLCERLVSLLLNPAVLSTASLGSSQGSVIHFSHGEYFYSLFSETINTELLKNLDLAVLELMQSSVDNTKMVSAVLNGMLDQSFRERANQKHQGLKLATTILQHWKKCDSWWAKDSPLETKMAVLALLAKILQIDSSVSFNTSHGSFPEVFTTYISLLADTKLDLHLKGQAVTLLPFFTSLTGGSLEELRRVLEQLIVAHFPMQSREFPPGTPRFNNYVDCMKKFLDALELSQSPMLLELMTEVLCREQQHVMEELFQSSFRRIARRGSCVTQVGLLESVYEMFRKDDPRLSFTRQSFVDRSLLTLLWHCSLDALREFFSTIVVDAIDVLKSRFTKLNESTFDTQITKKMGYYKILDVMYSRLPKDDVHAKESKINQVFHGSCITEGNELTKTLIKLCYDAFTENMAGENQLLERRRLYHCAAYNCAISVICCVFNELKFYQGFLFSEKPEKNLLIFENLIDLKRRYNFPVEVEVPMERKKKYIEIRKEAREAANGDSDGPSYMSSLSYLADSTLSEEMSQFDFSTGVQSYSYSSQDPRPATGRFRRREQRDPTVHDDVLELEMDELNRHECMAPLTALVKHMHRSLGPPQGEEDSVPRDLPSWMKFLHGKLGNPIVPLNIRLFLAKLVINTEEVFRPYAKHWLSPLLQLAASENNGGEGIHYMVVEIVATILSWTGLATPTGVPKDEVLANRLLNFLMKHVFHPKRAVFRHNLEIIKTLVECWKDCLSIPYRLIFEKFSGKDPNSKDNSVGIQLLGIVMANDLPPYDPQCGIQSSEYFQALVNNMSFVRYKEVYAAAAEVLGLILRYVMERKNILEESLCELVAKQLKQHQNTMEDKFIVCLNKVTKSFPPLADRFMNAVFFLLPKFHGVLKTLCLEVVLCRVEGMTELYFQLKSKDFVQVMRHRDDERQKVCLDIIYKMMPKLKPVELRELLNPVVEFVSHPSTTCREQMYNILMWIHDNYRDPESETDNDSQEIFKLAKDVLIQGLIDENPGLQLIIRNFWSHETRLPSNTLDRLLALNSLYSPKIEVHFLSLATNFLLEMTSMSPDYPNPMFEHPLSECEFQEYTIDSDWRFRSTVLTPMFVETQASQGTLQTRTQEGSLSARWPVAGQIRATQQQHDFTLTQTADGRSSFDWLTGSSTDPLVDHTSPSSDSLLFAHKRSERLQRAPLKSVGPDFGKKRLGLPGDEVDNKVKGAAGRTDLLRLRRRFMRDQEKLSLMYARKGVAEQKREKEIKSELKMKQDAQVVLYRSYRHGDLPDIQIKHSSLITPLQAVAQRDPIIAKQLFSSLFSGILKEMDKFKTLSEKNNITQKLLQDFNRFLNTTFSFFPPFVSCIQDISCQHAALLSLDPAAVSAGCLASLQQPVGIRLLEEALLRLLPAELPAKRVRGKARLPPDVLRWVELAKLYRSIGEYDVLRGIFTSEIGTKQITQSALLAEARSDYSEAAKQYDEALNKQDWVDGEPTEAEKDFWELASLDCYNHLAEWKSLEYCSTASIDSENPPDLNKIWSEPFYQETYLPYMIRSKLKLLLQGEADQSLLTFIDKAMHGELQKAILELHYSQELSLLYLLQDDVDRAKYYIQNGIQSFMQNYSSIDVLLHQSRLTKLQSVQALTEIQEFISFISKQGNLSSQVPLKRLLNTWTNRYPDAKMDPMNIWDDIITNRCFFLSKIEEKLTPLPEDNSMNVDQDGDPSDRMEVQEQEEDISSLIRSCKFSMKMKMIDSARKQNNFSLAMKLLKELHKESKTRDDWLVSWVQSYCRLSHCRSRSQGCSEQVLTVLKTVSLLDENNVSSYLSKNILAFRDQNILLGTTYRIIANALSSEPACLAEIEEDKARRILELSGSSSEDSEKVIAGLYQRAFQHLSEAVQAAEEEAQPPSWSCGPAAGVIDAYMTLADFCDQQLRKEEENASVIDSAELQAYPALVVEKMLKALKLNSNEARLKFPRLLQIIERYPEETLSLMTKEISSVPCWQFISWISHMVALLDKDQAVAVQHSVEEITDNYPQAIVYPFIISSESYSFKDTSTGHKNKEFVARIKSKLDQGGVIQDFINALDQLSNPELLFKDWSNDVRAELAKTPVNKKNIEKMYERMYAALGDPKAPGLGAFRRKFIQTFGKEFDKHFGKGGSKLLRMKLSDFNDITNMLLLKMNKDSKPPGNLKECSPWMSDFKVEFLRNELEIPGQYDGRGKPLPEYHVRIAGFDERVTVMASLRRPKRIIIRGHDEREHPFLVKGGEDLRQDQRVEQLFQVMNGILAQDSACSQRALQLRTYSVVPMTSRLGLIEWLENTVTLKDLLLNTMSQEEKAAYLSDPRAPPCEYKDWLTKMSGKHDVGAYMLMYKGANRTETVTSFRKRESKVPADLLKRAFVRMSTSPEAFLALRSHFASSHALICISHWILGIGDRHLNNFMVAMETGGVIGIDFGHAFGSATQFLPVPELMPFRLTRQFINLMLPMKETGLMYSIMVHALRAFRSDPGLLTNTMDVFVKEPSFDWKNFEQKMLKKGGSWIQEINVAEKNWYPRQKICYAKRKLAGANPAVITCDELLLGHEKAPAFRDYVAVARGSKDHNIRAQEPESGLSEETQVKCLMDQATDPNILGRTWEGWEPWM
Experiment [9] addresses Mitogen-activated protein kinase kinase kinase 20 (Homo sapiens) (UniProt Q9NYL2). The experiment can be described thus: Inhibition of ZAK in human SKCO1 cells at 1 uM after 4 hrs using biotin labeled WISQDKEVAVKK probe by mass-spectrometric analysis relative to control. In short, it runs like this: as §1
Experiment [10] addresses 5'-AMP-activated protein kinase catalytic subunit alpha-1 (Homo sapiens) (UniProt Q13131). Put plainly: Inhibition of AMPKa1 in human SKCO1 cells at 1 uM after 4 hrs using biotin labeled DLKPENVLLDAHMNAK probe by mass-spectrometric analysis relative to control. In short, it runs like this:
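Live SK-CO-1 cells were treated 4 h with compound at 1 μM or DMSO, then lysed. Lysates were labeled with a lysine-reactive ATP/ADP-biotin probe and analysed by mass spectrometry. Percent inhibition is the loss of probe-dependent recovery of the kinase peptide relative to DMSO.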

In experiment [11] the target is T1, Serine/threonine-protein kinase TAO1 (Homo sapiens) (UniProt Q7L7X3).
T1 sequence (whole entry): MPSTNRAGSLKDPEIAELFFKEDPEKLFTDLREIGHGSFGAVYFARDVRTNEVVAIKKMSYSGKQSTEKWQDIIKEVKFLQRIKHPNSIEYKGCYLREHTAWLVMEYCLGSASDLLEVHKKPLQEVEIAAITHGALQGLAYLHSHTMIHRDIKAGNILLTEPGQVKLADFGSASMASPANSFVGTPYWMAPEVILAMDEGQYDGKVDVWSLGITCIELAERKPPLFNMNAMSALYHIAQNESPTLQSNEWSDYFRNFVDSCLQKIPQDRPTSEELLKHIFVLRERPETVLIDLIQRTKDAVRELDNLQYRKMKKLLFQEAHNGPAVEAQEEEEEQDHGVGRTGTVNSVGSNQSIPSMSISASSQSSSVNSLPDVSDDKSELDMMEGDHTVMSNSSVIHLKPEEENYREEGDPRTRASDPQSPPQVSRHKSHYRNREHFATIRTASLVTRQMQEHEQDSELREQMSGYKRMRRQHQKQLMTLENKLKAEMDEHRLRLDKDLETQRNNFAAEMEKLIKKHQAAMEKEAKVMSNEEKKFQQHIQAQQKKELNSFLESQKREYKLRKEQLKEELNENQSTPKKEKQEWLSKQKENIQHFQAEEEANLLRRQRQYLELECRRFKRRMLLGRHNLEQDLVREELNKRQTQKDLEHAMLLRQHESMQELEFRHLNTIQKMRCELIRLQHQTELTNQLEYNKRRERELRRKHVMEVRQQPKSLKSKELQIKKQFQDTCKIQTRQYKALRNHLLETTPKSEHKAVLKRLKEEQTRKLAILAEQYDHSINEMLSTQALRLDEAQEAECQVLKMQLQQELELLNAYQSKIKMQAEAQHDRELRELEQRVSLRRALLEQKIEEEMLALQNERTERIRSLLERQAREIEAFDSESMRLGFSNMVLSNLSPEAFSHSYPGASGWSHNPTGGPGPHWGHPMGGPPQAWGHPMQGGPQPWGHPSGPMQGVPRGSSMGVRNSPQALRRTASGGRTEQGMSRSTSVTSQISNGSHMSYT
The experiment can be described thus: Inhibition of TAO1 in human SKCO1 cells at 1 uM after 4 hrs using biotin labeled DIKAGNILLTEPGQVK probe by mass-spectrometric analysis relative to control. The gist of the method: as §1

Experiment [12] concerns the target Ribosomal protein S6 kinase beta-2 (Homo sapiens) (UniProt Q9UBS0). The experiment can be described thus: Inhibition of p70S6Kb in human SKCO1 cells at 1 uM after 4 hrs using biotin labeled DLKPENIMLSSQGHIK probe by mass-spectrometric analysis relative to control. The gist of the method: as §1

Serine/threonine-protein kinase 32C (Homo sapiens), sequence (Q86UX6 whole entry): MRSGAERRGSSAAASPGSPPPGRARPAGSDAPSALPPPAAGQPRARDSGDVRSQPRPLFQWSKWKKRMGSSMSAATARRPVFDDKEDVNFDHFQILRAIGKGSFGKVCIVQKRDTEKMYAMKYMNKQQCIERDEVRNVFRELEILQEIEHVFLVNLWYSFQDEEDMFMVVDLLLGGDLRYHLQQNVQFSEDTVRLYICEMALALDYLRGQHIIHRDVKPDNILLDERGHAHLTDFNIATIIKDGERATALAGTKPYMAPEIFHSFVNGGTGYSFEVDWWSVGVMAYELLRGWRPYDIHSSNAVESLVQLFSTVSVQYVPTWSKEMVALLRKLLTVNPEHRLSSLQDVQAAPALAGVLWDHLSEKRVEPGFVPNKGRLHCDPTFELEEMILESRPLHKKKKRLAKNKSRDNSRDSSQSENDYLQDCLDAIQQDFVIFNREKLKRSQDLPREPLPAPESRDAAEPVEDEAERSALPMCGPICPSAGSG

What is called inhibition is the relative decrease from the control value, in per cent. Turning to `C=CC(=O)Nc1ccccc1Nc1nc(Nc2ccc(N3CCN(C)CC3)cc2)ncc1Cl`, the inhibition is 32.7% in [1]; -3.2% in experiment [2]; -6.6% in experiment [3]; 8.5% in experiment [4]; -7.2% in experiment [5]; -0.3% in [6]. Moreover, the inhibition in experiment [7] was -0.8%; in experiment [8], 0.5%; in experiment [9] it was 26%; in experiment [10], 76%; in experiment [11], 13.1%; in experiment [12], 3.3%.

For the molecule `COc1cc(O)c2c(c1)/C=C/C[C@H](O)[C@H](O)C(=O)/C=C\C[C@H](C)OC2=O`, the inhibition in experiment [1] is 15.4%; in experiment [2] it was -6.3%; in [3] it was 3%; in experiment [4] it was 12.6%; in experiment [5], 3.6%; in experiment [6], -1.6%. In addition, the inhibition in experiment [7] is -1.8%; in [8] it was 21.7%; in experiment [9], 87.5%; in experiment [10], 33.6%; in experiment [11], 39.4%; in experiment [12], 54.6%.

As for `C=CC(=O)Nc1ccccc1Oc1nc(Nc2cnn(CCOC)c2)ncc1Cl`, the inhibition in [1] is 18.7%; in [2] it was -5.9%; in experiment [3], 17%; in experiment [4], -6.3%; in experiment [5] it was -8.4%; in [6], 9.3%. For the same molecule, the inhibition in experiment [7] is 5.2%; in experiment [8], 16.2%; in experiment [9] it was -9.2%; in experiment [10] it was 0.2%; in experiment [11] it was 9.6%; in experiment [12] it was -1.5%.
